Screening data deposited in PubChem BioAssay by several laboratories.
Sampled rows, rich in hits. Any-hit rate of the full collection: about 3%.
Exocytosis inh = lytic granule exocytosis inhibition. TALL-104 LAMP-1 surface exposure, flow cytometry; cells stimulated with thapsigargin and PMA. 0.66% of 360,000 active. inhibition, % at 10 µM;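 active means inhibition above about 55%, limit read from the data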
iPSC survival up = enhancers of human iPSC single-cell survival. hiPSC single-cell survival, ATPlite luminescence; 100% = ROCK inhibitor wells, 0% = DMSO. survival enhancement, % at 20 µM. 0.044% of 360,000 active; in the data active means survival enhancement above about 18%;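 further: cells exposed to compounds for 16 hours before the ATP read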
UBC13 inh = inhibitors of human UBC13 polyubiquitin chain formation; P61088; TR-FRET; inhibition, % at 20 µM; 0.47% of 330,000 active; AID 485273; in the data active means inhibition above about 45%, passing the limit was not always enough
Target sequence (P61088 whole entry, looked up): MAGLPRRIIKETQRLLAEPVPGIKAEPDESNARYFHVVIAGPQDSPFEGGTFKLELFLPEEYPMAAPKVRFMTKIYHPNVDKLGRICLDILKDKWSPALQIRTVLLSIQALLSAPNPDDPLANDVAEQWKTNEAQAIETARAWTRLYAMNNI
Apaf-1 inh = blocks human Apaf-1 apoptosome activity; O14727; reconstituted apoptosome caspase-3 activity, DEVD-Rh110 fluorescence; inhibition, % at 20 µM; 0.71% of 330,000 active; active means inhibition of at least 40% at 20 µM;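 further: plate controls were DMSO wells for no effect and DEVD-CHO caspase inhibitor wells for full effect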
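Material: reconstituted apoptosome with Apaf-1, cytochrome c, caspase-9, procaspase-3, dATP. Technique: Rh110 fluorescence intensity. Buffer or medium: pH 7.5 Hepes buffer with CHAPS, BSA, DTT. Times: 30 min plus 50 min, RT.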
MPTP inh = permeability transition pore inhibition | isolated mouse mitochondria, Ca2+ swelling absorbance, 30 min | inhibition, % at 10 µM | 1.4% of 360,000 active | AID 602449;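 active means inhibition of 50% or more, scaled per plate between neutral and stimulator controls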;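 further: 0% = DMSO wells given calcium and 100% = 1 mM EGTA wells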
MIN6 prolif = induces beta-cell replication in MIN6 cells; AID 2380; MIN6 cells proliferation, ATPlite luminescence, 48 h; cells starved in 0.2% serum; 100% = growth in 10% serum; 0.29% of 330,000 active; proliferation, % at 10 µM;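 active means compounds whose signal lies at least 3.5 SD above the mean of all wells on their plate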;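 further: 0% = DMSO-treated cells in low-serum medium and 100% = 10% serum control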
Apaf-1 inh conf = Apaf-1 inhibition, single-dose confirmed | shares compounds with Apaf-1 inh | reconstituted apoptosome, caspase-3 DEVD-Rh110 fluorescence | inhibition, % at 20 µM | 25% of 1,800 active;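 active means mean inhibition of at least 40% at 20 µM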;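 further: plate controls were DMSO wells for no effect and DEVD-CHO caspase inhibitor control wells for full effect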
Rh110 interf inh = Rh110 signal interference in Apaf-1 inhibitor counter-screen; shares compounds with Apaf-1 inh; activation (fluorescence interference), % at 20 µM; 1,800 tested, under 10 active; AID 504615; Rh110 fluorescence interference, quenched caspase reaction;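 active means signal rise of 40% or more at 20 µM, treated as a fluorescence artifact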
Active calls of the source: *; . = no result shown.

SMILES	Exocytosis inh	iPSC survival up	UBC13 inh	Apaf-1 inh	MPTP inh	MIN6 prolif	Apaf-1 inh conf	Rh110 interf inh
Cc1cc(C)c(C)c(S(=O)(=O)Nc2ccccc2C(=O)NCCCn2ccnc2)c1C	1	2	.	.	-3	.	.	.
N#Cc1cccc(NC(=O)c2ccccc2C(=O)O)c1	-5	-1	4	-3	-1	-1	.	.
CCOC(=O)c1cnc2ccc(C)cc2c1Nc1ccc(N2CCOCC2)cc1	5	4	-13	41*	0	1	37	9
CC(=O)OC[C@]12CC[C@H]3[C@@](C)(CC[C@H]4C(C)(C)CCC[C@]34C)[C@@H]1C[C@H](C1=CC(=O)O[C@H]1OC(C)=O)O2	.	.	-9	22	.	-6	.	.
O=C(NC(=S)NCc1ccccc1Cl)c1cccs1	8	-2	5	11	-1	-6	.	.
COc1cccc(C(C[N+](=O)[O-])c2c(C)[nH]n(-c3ccccc3)c2=O)c1 (configuration not stated)	-2	2	-23	97*	1	-8	16	-7
COc1ccc(-n2nc3c(c2NC(=O)C2CC(=O)N(c4ccccc4)C2)CS(=O)(=O)C3)cc1 (configuration not stated)	-2	1	2	-13	0	0	.	.
CC1=N/C(=C/c2cc(Br)cc(Br)c2O)C(=O)O1	-17	0	-2	-2	3	0	.	.
Cc1[nH]n(-c2ccccc2)c(=O)c1C(c1cccc([N+](=O)[O-])c1)c1c(C)[nH]n(-c2ccccc2)c1=O	2	2	-30	64*	41	-4	31	6
Cc1cc(C(=O)COc2cccc3cccnc23)c(C)n1C	-1	-1	-25	53*	-1	-3	16	13
CN(CC(=O)Nc1ccc(F)cc1)C(=O)C1CC(=O)N(Cc2ccccc2)C1 (configuration not stated)	-2	0	5	44*	0	0	26	3
COCCCNC(=O)c1c(N)n(-c2cccc(S(N)(=O)=O)c2)c2nc3ccccc3nc12	-1	-4	4	43*	-2	-1	28	1
COc1cccc(-c2sc3cc(OC)c(OC)cc3c2-c2ccc(OCCN3CCCCC3)cc2)c1	62*	-3	.	66*	0	.	10	15
CCN1C(=O)/C(=C/c2cccs2)SC1=Nc1ccc(OC)cc1	-6	0	0	11	1	-2	.	.
Cc1nc(SCC(=O)NCC2CCCO2)c2cc(-c3ccccc3)sc2n1 (configuration not stated)	1	0	9	15	-1	-5	.	.
CC1CCN(S(=O)(=O)c2ccc3c(c2)N(CC(=O)N(C)Cc2ccco2)C(=O)CO3)CC1	-2	0	-7	13	1	-1	.	.
Cc1[nH]n(-c2ccccc2)c(=O)c1C(c1ccc(C(=O)O)cc1)c1c(C)[nH]n(-c2ccccc2)c1=O	2	-1	-23	71*	-11	0	22	6
CCOC(=O)c1ccc(NC(=O)c2nc[nH]c2C(=O)NC[C@H](C)O)cc1	6	3	.	.	0	.	.	.
CCc1ccc(CN(C)Cc2c(C(=O)N3CCOCC3)nc3c(C)cccn23)nc1	-8	0	.	.	0	.	.	.
CC(C)Cn1c(N)c(C(=O)COC(=O)C2CCCCC2)c(=O)n(C)c1=O	2	-1	4	43*	1	1	12	6
CC12CCC(=O)C=C1CCCC2=O (configuration not stated)	7	1	.	.	0	.	.	.
CCN1CCN(S(=O)(=O)c2ccc(Cl)c(C(=O)N(C)Cc3cccc(Cl)c3Cl)c2)CC1	3	0	2	43*	-1	1	30	-1
